# Hits are enriched below; roughly 2.6% of the tested compounds scored in any of these assays.
# T cell modulator = modulators of CD8 T cell-vesicle binding, primary screen, mouse 2C CD8+ T cells, flow cytometry; 330,000 tested, 0.068% active; response (vesicle binding), % at 7 µM; 2C CD8+ T cell-vesicle binding; hits give low values;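 active means response, share of CD8 T cells binding vesicles, and their 90th percentile fluorescence all below set limits, cut at about 80% in these data, passing the limit was not always enough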;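 further: values below 100% mean blocked vesicle binding to the CD8+ T cells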
#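 Material: murine 2C transgenic CD8+ T lymphocytes / Also added: QL9-peptide-loaded Drosophila micro-vesicles bearing Ld, ICAM-1 and B7-1 / Schedule: binding step 1.5 h, 37 °C, antibody labelling 20 min, ice / Signal: flow cytometry, PE anti-B7-1 (FL2) versus Alexa647 anti-CD8 (FL8), PFA-fixed / Evaluation: percent CD8+ FL2 mean versus row control / Benchmarks: naked versus QL9-loaded vesicles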
# EP2 antag = human EP2 receptor antagonists, primary screen, TR-FRET cAMP, C6 glioma cells; 260,000 tested, 0.52% active; inhibition, % at 25 µM; Prostaglandin E2 receptor EP2 subtype (Homo sapiens), P43116; C6 glioma cells expressing human EP2; cells stimulated with saturating PGE2;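 active means percent inhibition above 40 after rounding to a whole number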;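 further: rat C6 glioma host cells with rolipram phosphodiesterase inhibitor present; the protocol text gives 20 µM as final concentration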
# EP2 mod = EP2 receptor modulators, cAMP readout, primary screen, cell-based, HTRF cAMP, PGE2 stimulation; AID 940, 2007; Prostaglandin E2 receptor EP2 subtype (Homo sapiens), P43116; EP2-expressing cells, cAMP HTRF FRET, PGE2 co-stimulation; 260,000 tested, 0.83% active; induction, % at 25 µM;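 active means compounds whose cAMP rise, as percent of the full-agonist control response, exceeds 60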;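 further: rat C6 glioma line stably carrying human EP2 under a CMV promoter; the protocol text gives 20 µM as final concentration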
# Exocytosis inh = LAMP-1 surface exposure blockers, TALL-104 cells – cell-based, flow cytometry, MLPCN library, primary screen. 360,000 tested, 0.66% active. TALL-104 LAMP-1 surface exposure; cells stimulated with thapsigargin and PMA. inhibition, % at 10 µM;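 active means inhibition above about 55%, limit read from the data; inconclusive means no clear call, values can overlap the other calls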
# MC4R antag cAMP = MC4R antagonists of cAMP signaling, primary screen, cell-based, TR-FRET, antagonist arm of biased-ligand search. Melanocortin receptor 4 (Homo sapiens), P32245. MC4R-expressing cells, MTII-stimulated cAMP, LANCE TR-FRET. inhibition, % at 6.5 µM. 360,000 tested, 0.48% active;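 active means inhibition above its plate's cutoff, the mean of tested wells on that plate plus 3 SD, cut at about 29% in these data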
#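 System – human MC4R-expressing U2OS cells · Also added – Melanotan II · Dosing – one concentration, 6.5 µM nominal · Timing – 30-min compound, 1-h challenge, 1-h detection, room temperature · Measured by – Eu-cAMP/anti-cAMP TR-FRET, emission 671 nm · Replicates – singlicate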
# MC4R barr agon = MC4R agonists recruiting beta-arrestin, primary screen, cell-based, luminescence, agonist arm of biased-ligand search. Melanocortin receptor 4 (Homo sapiens), P32245. U2OS MC4R beta-arrestin complementation; percent of melanotan II response, DMSO zero. activation, % at 8.9 µM. 360,000 tested, 0.98% active. AID 540308, 2011;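 active means activation above a per-plate cutoff, the mean activation of sample wells on that plate plus 3 SD, cut at about 8% in these data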
# MC4R barr conf = MC4R beta-arrestin agonists, retest, confirmation, cell-based, luminescence, U2OS | shares compounds with MC4R barr agon | U2OS MC4R beta-arrestin recruitment; scaled DMSO 0%, Melanotan II 100% | activation, % at 8.9 µM | 2,400 tested, 31% active;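 active means mean activation across replicates above the hit cutoff set in the earlier primary screen, cut at about 8% in these data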
# MOR-DOR barr ag = agonists of MOR-DOR heterodimerization, counter-screen for MC4R biased agonist project, cell-based, luminescence. activation, % at 9.2 µM. U2OS PathHunter beta-arrestin, beta-gal luminescence; percent of deltorphin B response, DMSO zero. shares compounds with MC4R barr agon. 2,400 tested, 5.8% active;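 active means mean activation across replicates exceeds the hit threshold derived in the earlier primary screen, cut at about 18% in these data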
# Target sequence (P35372 whole entry, looked up): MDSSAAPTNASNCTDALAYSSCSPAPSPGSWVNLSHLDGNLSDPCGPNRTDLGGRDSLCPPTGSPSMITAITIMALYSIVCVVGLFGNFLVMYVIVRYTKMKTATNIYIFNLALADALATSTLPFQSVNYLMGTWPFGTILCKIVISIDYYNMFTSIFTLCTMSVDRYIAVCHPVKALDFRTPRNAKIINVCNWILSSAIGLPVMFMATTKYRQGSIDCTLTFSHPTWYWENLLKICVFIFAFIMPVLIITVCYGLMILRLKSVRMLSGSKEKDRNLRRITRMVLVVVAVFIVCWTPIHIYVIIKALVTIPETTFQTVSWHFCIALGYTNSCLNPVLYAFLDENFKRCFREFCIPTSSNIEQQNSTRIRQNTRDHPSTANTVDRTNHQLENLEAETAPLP
# Target sequence (P41143 whole entry, looked up): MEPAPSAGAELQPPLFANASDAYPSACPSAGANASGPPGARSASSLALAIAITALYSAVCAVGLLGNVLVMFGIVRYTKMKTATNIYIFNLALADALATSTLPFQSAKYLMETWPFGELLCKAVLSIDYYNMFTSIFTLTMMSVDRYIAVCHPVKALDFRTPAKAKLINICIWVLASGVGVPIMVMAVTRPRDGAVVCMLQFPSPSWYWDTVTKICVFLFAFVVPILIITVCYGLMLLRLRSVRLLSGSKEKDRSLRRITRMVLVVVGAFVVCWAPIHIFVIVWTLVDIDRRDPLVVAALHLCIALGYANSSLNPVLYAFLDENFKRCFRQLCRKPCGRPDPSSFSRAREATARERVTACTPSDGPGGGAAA
# Numbers stand for hits; – = inactive; ? = inconclusive; · = no result shown.
SMILES,T cell modulator,EP2 antag,EP2 mod,Exocytosis inh,MC4R antag cAMP,MC4R barr agon,MC4R barr conf,MOR-DOR barr ag
O=[N+]([O-])c1ccc(-c2ccc(/C=N/c3c(-c4ccco4)nc4ccccn34)o2)cc1,–,·,–,–,–,13,9.2,–
COc1ccc(CNC(=O)COC(=O)c2cc3ccccc3cc2O)cc1OC,–,·,·,–,–,14,–,–
CCCCCCCCCS(=O)(=O)Nc1cc(C)ccn1,–,–,–,–,–,–,·,·
C=C(C)CNC(=S)NNC(=O)CCn1c2ccc(Cl)cc2c2cc(Cl)ccc21,–,–,–,–,–,11,–,–
COc1ccc(C2CCCN2C(=S)Nc2c(C)cccc2C)cc1OC (stereo not drawn),–,–,–,–,–,–,·,·
O=C(CN(C1CCCCC1)S(=O)(=O)c1ccc(F)cc1)NCC1CCCO1 (stereo not drawn),·,–,–,–,–,–,·,·
CCN(c1ccc(OC)cc1)S(=O)(=O)c1nnc(NC(=O)C(C)C)s1,–,·,·,–,–,–,·,·
Cc1ccc(-c2nn(-c3ccccc3)c3[nH]c(=O)c(CNCc4ccccc4)cc23)cc1,–,–,–,–,–,–,·,·
COc1cccc2sc(N(CCCN(C)C)C(=O)c3sc4ccccc4c3Cl)nc12,–,–,–,–,–,17.4,20.4,24.4
Cc1ccc(CNC(=O)CSc2nnc(CNC(=O)c3ccccc3)o2)cc1,–,·,·,–,–,–,·,·
COc1ccc(N2C(=O)CC(Cc3ccccc3)C2=O)cc1 (stereo not drawn),–,–,–,–,–,–,·,·
C=CCn1c(CCCOc2ccc(Cl)cc2Cl)nnc1SCC(=O)Nc1nccs1,–,–,–,–,–,9.7,–,–
COc1cccc2c1OC(c1ccncc1)N1N=C(c3cccs3)CC21 (stereo not drawn),·,–,–,·,·,·,·,·
COc1ccc(/C=N/NC(=O)c2sccc2C)c2ccccc12,–,·,·,–,–,19.4,10.8,–
CC1CCCCN1C(=O)COC(=O)c1n[nH]c2ccccc12 (stereo not drawn),–,–,–,–,–,–,·,·
C=CCSc1nc2c(N)ncnc2n1[C@H]1O[C@H](CO)[C@@H](O)[C@@H]1O,·,–,–,·,·,·,·,·
COc1cccc(C(=O)NCCN2CCOCC2)c1,–,–,–,–,–,–,·,·
C/C=C\C=C/C(=O)Nc1cccc(C2=NOC3(C2)C[C@@H](C(N)=O)N(C(=O)CCCCC)C3)c1 (stereo partly drawn),–,–,–,–,–,–,·,·
Cc1ccc(CCc2nnc(SCC(=O)Nc3cccc(Cl)c3)n2-c2ccccc2)o1,–,–,–,–,–,27,–,–
COc1ccc(C(CC(=O)O)c2ccc3c(c2)OCO3)cc1 (stereo not drawn),–,·,·,–,–,–,·,·
COc1ccc(OC)c(C2=Nn3c(nnc3-c3cc(OC)c(OC)c(OC)c3)SC2)c1,–,–,–,–,–,–,·,·
Cc1cccc(C)c1OCC(=O)Nn1c(C)nc2ccccc2c1=O,–,–,–,–,–,–,·,·
Cc1cccc(Nc2nc(N)nc(CCl)n2)c1C,–,–,–,–,–,25,23,37
Cc1cccc(Nc2nc(N)nc(CN3CCC(C(N)=O)CC3)n2)c1C,–,–,–,–,–,–,·,·
Clc1ccc(Cl)c(-c2nn3c(COc4ccccc4)nnc3s2)c1,–,–,–,–,–,17,11,–
SMILES,T cell modulator,EP2 antag,EP2 mod,Exocytosis inh,MC4R antag cAMP,MC4R barr agon,MC4R barr conf,MOR-DOR barr ag
O=C(Cn1cc(S(=O)(=O)Cc2ccccc2)c2ccccc21)Nc1ccccc1,–,–,–,–,–,9.7,–,–
COc1cc(/C=N/N=C(/N)c2nonc2N)cc(Br)c1OCc1ccccc1C,–,–,–,–,–,16,–,–
CCOC(=O)CSc1nc2cc(OCC)ccc2cc1C#N,–,–,–,–,–,31,–,–
COCCNc1nnc(SC(C)C(=O)Nc2ccc(-c3nc4ccc(C)cc4s3)cc2)s1 (stereo not drawn),–,–,–,–,–,15,–,–
O=C(COC(=O)CNC(=O)c1ccc(Cl)cc1Cl)NNC(=O)c1ccccc1,–,·,·,–,–,–,·,·
O=C(Nc1ccccc1Sc1ccccc1)c1ccccc1,–,–,–,–,–,–,·,·
COc1ccccc1NC(=O)CC(c1ccc(OC(C)C)cc1)c1ccccc1OC (stereo not drawn),–,–,–,–,–,–,·,·
CCOc1ccc(CC2S/C(=N/N=C/c3ccco3)NC2=O)cc1 (stereo not drawn),–,–,–,–,–,14,–,–
Cc1cccc(N2CCN(C3=NC(=O)/C(=C\c4cn[nH]c4-c4ccccc4)S3)CC2)c1,–,–,–,–,–,16,–,–
N#Cc1c(N)nc(-c2ccccc2)nc1-c1ccccc1,–,–,–,–,–,13,–,–
O=C(Nc1ccc(-n2cnnn2)cc1)C1CCCN1C(=O)Nc1ccc(Br)cc1 (stereo not drawn),–,·,·,–,–,–,·,·
CCC(Oc1cc(Cl)ccc1Cl)C(=O)NN1C(=O)C2C3CCC(C3=C(C)C)C2C1=O (stereo not drawn),–,–,–,–,–,9.9,–,–
COc1ccc(Cn2c(SCc3ccc(C)cc3)nc3cc(OC)c(OC)cc3c2=N)cc1Cl,–,–,–,–,–,28,–,19
COc1cc(-c2cc(NC=O)c3ncc(-c4ccccc4)n3c2)cc(OC)c1OC,·,·,·,–,–,12.9,25.2,–
Cc1cc(-n2c(C)cc(C(=O)CSc3nnnn3-c3ccc(Cl)cc3)c2C)no1,–,–,–,–,–,19.9,–,–
ON(CCc1ccccn1)CCc1ccccn1,·,·,·,–,–,–,·,·
O=C1Nc2ccccc2/C1=C/c1cnc(-c2ccccc2)[nH]1,–,–,–,–,–,20,25,–

# Screening data from PubChem BioAssay.
